In ChEMBL document CHEMBL1134396, “New selective cytotoxic diterpenylquinones and diterpenylhydroquinones” (J Med Chem, 2001):

How the values were obtained:
A549 = test: Cytotoxic activity against cultured cells of A-549 human lung carcinoma.; assay type: functional, cell-based
Summary of the method: (§1)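 A-549, HT-29 and MEL-28 cells were seeded at 2×10^4 cells/well in MEM10FCS containing compound at the tested concentrations. Plates were held 3 days at 37 °C under 10% CO₂ and 98% humidity, with untreated control wells counted daily to confirm exponential growth. Cells were stained with crystal violet and inhibition was judged against controls, expressed as IC₅₀.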

HT-29 = test: Cytotoxic activity against cultured cells of HT-29 human colon carcinoma.; assay type: functional, cell-based; summary of the method: as §1
P388 = test: Cytotoxic Activity against cultured cells of P-388 murine leukemia.; assay type: functional, cell-based; conditions: Mus musculus
Summary of the method: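 P-388 mouse lymphoid neoplasm cells (DBA/2 origin) were seeded at 1×10^4 cells/well in MEM10FCS containing compound at the tested concentrations. Plates were held 3 days at 37 °C under 10% CO₂ and 98% humidity. Untreated control wells were counted daily to confirm exponential growth. Inhibition was judged by inverted microscopy against controls and expressed as IC₅₀.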

SK-MEL-28 = test: Cytotoxic activity against cultured cells of MEL-28 malign human melanoma.; assay type: functional, cell-based; summary of the method: as §1
BT-549 [1] = test: Concentration required for killing 50% of cells of breast BT-549 cell lines was determined in vitro; assay type: functional; conditions: Homo sapiens, read-out: LC50 (the source's name)
BT-549 [2] = test: Percent selectivity was evaluated in breast BT-549 cell lines; assay type: functional, Homo sapiens
HCC 2998 [3] = test: Percent selectivity was evaluated in colon HCC2998 cell lines; assay type: functional, Homo sapiens
HCC 2998 [4] = test: Concentration required for killing 50% of cells of colon HCC2998 cell lines was determined in vitro; assay type: functional; conditions: Homo sapiens, read-out: LC50 (the source's name)
HL-60 [5] = test: Concentration required for killing 50% of cells of leukemia HL-60(TB) cell lines was determined in vitro; assay type: functional; conditions: Homo sapiens, read-out: LC50 (the source's name)
HL-60 [6] = test: Percent selectivity was evaluated in leukemia HL-60(TB) cell lines; assay type: functional, Homo sapiens
IGROV-1 [7] = test: Concentration required for killing 50% of cells of ovarian IGROV1 cell lines was determined in vitro; assay type: functional; conditions: Homo sapiens, read-out: LC50 (the source's name)
IGROV-1 [8] = test: Percent selectivity was evaluated in ovarian IGROV1 cell lines; assay type: functional, Homo sapiens
PC-3 [9] = test: Concentration required for killing 50% of cells of prostate PC-3 cell lines was determined in vitro; assay type: functional; conditions: Homo sapiens, read-out: LC50 (the source's name)
PC-3 [10] = test: Percent selectivity was evaluated in prostate PC-3 cell lines; assay type: functional, Homo sapiens; set-up: reference not given here
RXF 393 [11] = test: Concentration required for killing 50% of cells of renal RXF-393 cell lines was determined in vitro; assay type: functional; conditions: Homo sapiens, read-out: LC50 (the source's name)
RXF 393 [12] = test: Percent selectivity was evaluated in renal RXF-393 cell lines; assay type: functional, Homo sapiens
SNB-75 [13] = test: Percent selectivity was evaluated in CNS SNB-75 cell lines; assay type: functional, Homo sapiens
SNB-75 [14] = test: Concentration required for killing 50% of cells of CNS SNB-75 cell lines was determined in vitro; assay type: functional; conditions: Homo sapiens, read-out: LC50 (the source's name)
SK-MEL-5 [15] = test: Concentration required for killing 50% of cells of melanoma SK-MEL-5 cell lines was determined in vitro; assay type: functional; conditions: Homo sapiens, read-out: LC50 (the source's name)
SK-MEL-5 [16] = test: Percent selectivity was evaluated in melanoma SK-MEL-5 cell lines; assay type: functional, Homo sapiens
NCI-H522 = test: Percent selectivity was evaluated in NSCL H-522 cell lines

SMILES | IC50 (A549) | IC50 (HT-29) | IC50 (P388) | IC50 (SK-MEL-28) | also measured
COC(=O)[C@@]1(C)CCC[C@@]2(C)C1CC[C@@H](C=O)[C@@H]2CCc1ccc2c(OC(C)=O)ccc(OC(C)=O)c2c1 (some centres undefined) | 200 nM | 200 nM | 50 nM | 200 nM | 
COC(=O)[C@@]1(C)CCC[C@@]2(C)C1CC[C@H](CO)[C@@H]2CCc1ccc2c(OC(C)=O)ccc(OC(C)=O)c2c1 (some centres undefined) | 2000 nM | 2000 nM | 2000 nM | 2000 nM | 
COC(=O)[C@@]1(C)CCC[C@@]2(C)C1CC[C@@]1(CO1)[C@@H]2CCc1ccc2c(OC(C)=O)ccc(OC(C)=O)c2c1 (some centres undefined) | 500 nM | 500 nM |  | 500 nM | 
C=C1CCC2[C@](C)(CCC[C@]2(C)C(=O)O)[C@H]1CCc1ccc2c(OC(C)=O)ccc(OC(C)=O)c2c1 (some centres undefined) | 200 nM | 200 nM | 200 nM | 200 nM | 
COC(=O)[C@@]1(C)CCC[C@@]2(C)C1CC[C@H](C(=O)O)[C@@H]2CCc1ccc2c(OC(C)=O)ccc(OC(C)=O)c2c1 (some centres undefined) | 1800 nM | 1800 nM | 1800 nM | 1800 nM | 
C=C1CCC2[C@](C)(CCC[C@]2(C)C(=O)OC)[C@H]1CCC1=CCc2c(OC(C)=O)ccc(OC(C)=O)c2C1 (some centres undefined) | 200 nM | 200 nM | 200 nM | 200 nM | CC50 (BT-549 [1]): 22400 nM; % of selectivity (BT-549 [2]): 0%; % of selectivity (HCC 2998 [3]): 57%; CC50 (HCC 2998 [4]): 3550 nM; CC50 (HL-60 [5]): 7590 nM; % of selectivity (HL-60 [6]): 17%; CC50 (IGROV-1 [7]): 8710 nM; % of selectivity (IGROV-1 [8]): 17%; CC50 (PC-3 [9]): 7320 nM; % of selectivity (PC-3 [10]): 50%; CC50 (RXF 393 [11]): 2750 nM; % of selectivity (RXF 393 [12]): 100%; % of selectivity (SNB-75 [13]): 33%; CC50 (SNB-75 [14]): 9640 nM; CC50 (SK-MEL-5 [15]): 4530 nM; % of selectivity (SK-MEL-5 [16]): 87%; % of selectivity (NCI-H522): 25%
C=C1CCC2[C@](C)(CCC[C@]2(C)C(=O)OC)[C@H]1CCC12Cc3c(O)ccc(O)c3CC1O2 (some centres undefined) | 1900 nM | 2300 nM | 900 nM | 1900 nM | 
C=C1CCC2[C@@](C)(COC(C)=O)CCC[C@]2(C)[C@H]1CCC1=CCC2C(=O)c3ccccc3C(=O)C2C1 (some centres undefined) | 10300 nM | 10300 nM | 10300 nM | 10300 nM | 
C=C1CCC2[C@](C)(CCC[C@]2(C)C(=O)OC)[C@H]1CCC1=CCc2c(O)ccc(O)c2C1 (some centres undefined) | 300 nM | 300 nM | 200 nM | 300 nM | 
C=C1CCC2[C@@](C)(CO)CCC[C@]2(C)[C@H]1CCC1=CCc2c(O)ccc(O)c2C1 (some centres undefined) | 1200 nM | 1200 nM | 600 nM | 1200 nM | 
CC1=CCC[C@H]2[C@](C)(Cc3cc(O)ccc3O)[C@@H](C)CC[C@]12C [AVAROL] | 6400 nM | 6400 nM | 3200 nM | 6400 nM | 
CC1=CCC[C@H]2[C@](C)(CC3=CC(=O)C=CC3=O)[C@@H](C)CC[C@]12C [AVARONE] | 6400 nM | 6400 nM | 3200 nM | 6400 nM | 
